Data as given in ChEMBL document CHEMBL5325390, “1,2,4-Triazole-3-thione analogues with an arylakyl group at position 4 as metallo-β-lactamase inhibitors” (Bioorg Med Chem, 2022).
Active and inactive are the calls of the source. The calls are words filed in the database; no cut-off is given here.

What was measured:
[1] = molecular target: Metallo-beta-lactamase type 2 (Bacteria) (UniProt C7C422); assay: Inhibition of NDM1 (unknown origin) expressed in Escherichia coli BL21(DE3) assessed as substrate hydrolysis at 100 uM by UV-Vis spectrophotometric analysis relative to control
Summary of the method: (§1)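 Single-point screen at 100 or 200 µM inhibitor against purified MBL (1–70 nM) with 150 µM imipenem or meropenem reporter substrate, 50 mM HEPES pH 7.5, 30 °C. Initial hydrolysis rate read by absorbance at 300 nm and compared with the uninhibited reaction. Triplicate.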

[2] = molecular target: Beta-lactamase VIM-1 (Bacteria) (UniProt Q8GDC1); assay: Inhibition of VIM-1 (unknown origin) expressed in Escherichia coli BL21(DE3) assessed as substrate hydrolysis at 100 uM by UV-Vis spectrophotometric analysis relative to control; summary of the method: as §1
[3] = molecular target: Beta-lactamase VIM-1 (Bacteria) (UniProt Q8GDC1); assay: Inhibition of VIM-1 (unknown origin) expressed in Escherichia coli BL21(DE3) assessed as substrate hydrolysis at 200 uM by UV-Vis spectrophotometric analysis relative to control; summary of the method: as §1
[4] = molecular target: Metallo-beta-lactamase type 2 (Bacteria) (UniProt C7C422); assay: Inhibition of NDM1 (unknown origin) expressed in Escherichia coli BL21(DE3) assessed as substrate hydrolysis at 200 uM by UV-Vis spectrophotometric analysis relative to control; summary of the method: as §1
[5] = tested on: metallo-β-lactamase IMP-1 (Pseudomonas aeruginosa); assay: Inhibition of IMP1 (unknown origin) expressed in Escherichia coli BL21(DE3) assessed as substrate hydrolysis at 100 uM by UV-Vis spectrophotometric analysis relative to control
[6] = tested on: metallo-β-lactamase IMP-1 (Pseudomonas aeruginosa); assay: Inhibition of IMP1 (unknown origin) expressed in Escherichia coli BL21(DE3) assessed as substrate hydrolysis at 200 uM by UV-Vis spectrophotometric analysis relative to control
[7] = tested on: metallo-β-lactamase VIM-2 (Pseudomonas aeruginosa); assay: Inhibition of VIM-2 (unknown origin) expressed in Escherichia coli BL21(DE3) assessed as substrate hydrolysis at 100 uM by UV-Vis spectrophotometric analysis relative to control
[8] = tested on: metallo-β-lactamase VIM-2 (Pseudomonas aeruginosa); assay: Inhibition of VIM-2 (unknown origin) expressed in Escherichia coli BL21(DE3) assessed as substrate hydrolysis at 200 uM by UV-Vis spectrophotometric analysis relative to control
[9] = tested on: metallo-β-lactamase VIM-4 (Pseudomonas aeruginosa); assay: Inhibition of VIM-4 (unknown origin) expressed in Escherichia coli BL21(DE3) assessed as substrate hydrolysis at 100 uM by UV-Vis spectrophotometric analysis relative to control
[10] = tested on: metallo-β-lactamase VIM-4 (Pseudomonas aeruginosa); assay: Inhibition of VIM-4 (unknown origin) expressed in Escherichia coli BL21(DE3) assessed as substrate hydrolysis at 200 uM by UV-Vis spectrophotometric analysis relative to control
Beta-lactamase VIM-1 = Beta-lactamase VIM-1 (Bacteria, UniProt Q8GDC1); assay: Binding affinity to VIM-1 (unknown origin) expressed in Escherichia coli BL21(DE3) assessed as inhibition constant by measuring rate of substrate hydrolysis by UV-Vis spectrophotometric analysis
Summary of the method: (§2)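 Purified MBL (1–70 nM) with 150 µM imipenem or meropenem as reporter substrate, 50 mM HEPES pH 7.5, 30 °C. Hydrolysis followed by absorbance at 300 nm without and with inhibitor (0.5 µM–1 mM). Ki from the slope of v0/vi vs [I] under a competitive model, or from Dixon plots varying inhibitor and substrate. […] Triplicate, mean ± SD.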

[11] = Binding affinity to VIM-2 (unknown origin) expressed in Escherichia coli BL21(DE3) assessed as inhibition constant by measuring rate of substrate hydrolysis by UV-Vis spectrophotometric analysis; summary of the method: as §2
[12] = Binding affinity to VIM-4 (unknown origin) expressed in Escherichia coli BL21(DE3) assessed as inhibition constant by measuring rate of substrate hydrolysis by UV-Vis spectrophotometric analysis; summary of the method: as §2
Klebsiella pneumoniae [13] = assay: Antimicrobial synergistic activity against blaVIM-1-producing multidrug-resistant Klebsiella pneumoniae 7023 clinical isolate assessed as meropenem MIC at 32 ug/ml by CLSI based broth microdilution method (reference value: 16 ug/ml); type: functional; conditions: dose 32 µg/ml
Klebsiella pneumoniae [14] = assay: Antimicrobial synergistic activity against blaVIM-4-producing multidrug-resistant Klebsiella pneumoniae VA416/02 clinical isolate assessed as meropenem MIC at 32 ug/ml by CLSI based broth microdilution method (reference value: 16 ug/ml); type: functional; conditions: dose 32 µg/ml
Escherichia coli = assay: Synergistic antimicrobial activity against blaNDM-1-producing multidrug-resistant Escherichia coli SI-004M clinical isolate assessed as meropenem MIC at 32 ug/ml by CLSI based microdilution method (reference value: 64 ug/ml); type: functional; conditions: dose 32 µg/ml
[15] = tested on: metallo-β-lactamase L1 (Stenotrophomonas maltophilia); assay: Inhibition of L1 (unknown origin) expressed in Escherichia coli BL21(DE3) assessed as substrate hydrolysis at 100 uM by UV-Vis spectrophotometric analysis relative to control
[16] = Binding affinity to IMP1 (unknown origin) expressed in Escherichia coli BL21(DE3) assessed as inhibition constant by measuring rate of substrate hydrolysis by UV-Vis spectrophotometric analysis; conditions: read-out: Ki; summary of the method: as §2
[17] = molecular target: T1, Angiotensin-converting enzyme (Oryctolagus cuniculus) (UniProt P12822); assay: Inhibition of rabbit lung angiotensin-converting enzyme at 100 uM using Abz-Gly-Phe-(NO2)-Pro as substrate by fluorescence based microplate reader analysis relative to control; type: tissue-based
T1 sequence (whole entry): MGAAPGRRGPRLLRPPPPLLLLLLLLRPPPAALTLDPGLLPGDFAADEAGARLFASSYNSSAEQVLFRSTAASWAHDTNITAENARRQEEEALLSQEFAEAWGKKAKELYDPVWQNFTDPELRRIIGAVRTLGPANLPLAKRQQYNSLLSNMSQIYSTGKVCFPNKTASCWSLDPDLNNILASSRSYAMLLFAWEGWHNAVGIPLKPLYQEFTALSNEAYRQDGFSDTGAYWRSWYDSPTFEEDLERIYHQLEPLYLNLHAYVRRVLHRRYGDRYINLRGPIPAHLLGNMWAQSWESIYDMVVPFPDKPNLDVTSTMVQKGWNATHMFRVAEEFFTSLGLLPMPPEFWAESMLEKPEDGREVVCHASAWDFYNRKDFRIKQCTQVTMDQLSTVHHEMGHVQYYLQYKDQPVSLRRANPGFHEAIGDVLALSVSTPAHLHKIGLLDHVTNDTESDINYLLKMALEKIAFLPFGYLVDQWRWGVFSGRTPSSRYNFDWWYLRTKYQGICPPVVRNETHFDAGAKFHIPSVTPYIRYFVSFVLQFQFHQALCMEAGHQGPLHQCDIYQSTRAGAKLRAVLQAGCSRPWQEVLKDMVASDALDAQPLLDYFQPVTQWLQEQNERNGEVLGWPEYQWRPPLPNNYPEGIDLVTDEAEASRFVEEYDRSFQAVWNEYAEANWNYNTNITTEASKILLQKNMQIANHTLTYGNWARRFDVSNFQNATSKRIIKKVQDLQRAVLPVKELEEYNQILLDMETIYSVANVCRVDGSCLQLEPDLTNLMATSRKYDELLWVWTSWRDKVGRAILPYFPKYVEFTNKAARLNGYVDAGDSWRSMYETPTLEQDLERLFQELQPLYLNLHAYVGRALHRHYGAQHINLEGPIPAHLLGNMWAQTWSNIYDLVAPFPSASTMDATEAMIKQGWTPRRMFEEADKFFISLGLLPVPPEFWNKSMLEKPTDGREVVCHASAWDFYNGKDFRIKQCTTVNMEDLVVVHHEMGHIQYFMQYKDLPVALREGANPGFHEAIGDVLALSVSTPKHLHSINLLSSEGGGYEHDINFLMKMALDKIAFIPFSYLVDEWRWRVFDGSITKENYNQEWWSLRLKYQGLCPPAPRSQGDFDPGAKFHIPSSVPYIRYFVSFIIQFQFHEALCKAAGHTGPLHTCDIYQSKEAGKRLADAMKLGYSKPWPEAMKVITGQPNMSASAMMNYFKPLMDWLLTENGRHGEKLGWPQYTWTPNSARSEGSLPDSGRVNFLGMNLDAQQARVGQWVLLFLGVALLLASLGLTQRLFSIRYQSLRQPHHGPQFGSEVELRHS
Summary of the method: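 Rabbit lung ACE, 1.5 mU per well, in 150 mM Tris, 750 mM NaCl, pH 8.3, with Abz-Gly-Phe(NO2)-Pro substrate. Blank-corrected fluorescence of released Abz-Gly-OH (ex 316, em 413 nm) followed up to 90 min. Test compounds at 100 µM; captopril control at 100 nM. Inhibition % = 100 − (vi/v0 × 100).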

[18] = molecular target: Metallo-beta-lactamase type 2 (Bacteria, UniProt C7C422); assay: Binding affinity to NDM1 (unknown origin) expressed in Escherichia coli BL21(DE3) assessed as inhibition constant by measuring rate of substrate hydrolysis by UV-Vis spectrophotometric analysis; conditions: read-out: Ki; summary of the method: as §2
Sequence of Metallo-beta-lactamase type 2 (C7C422 whole entry): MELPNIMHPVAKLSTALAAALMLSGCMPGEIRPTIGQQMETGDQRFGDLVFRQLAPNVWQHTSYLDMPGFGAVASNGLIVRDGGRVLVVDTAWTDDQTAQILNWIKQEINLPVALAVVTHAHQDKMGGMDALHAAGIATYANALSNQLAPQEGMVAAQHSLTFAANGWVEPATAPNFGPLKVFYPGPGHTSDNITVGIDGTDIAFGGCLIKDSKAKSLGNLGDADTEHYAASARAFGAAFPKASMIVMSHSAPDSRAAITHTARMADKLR

Sequence of Metallo-beta-lactamase type 2 (Bacteria) (C7C422 whole entry): as above

S=c1[nH]nc(Cc2ccc3ccccc3c2)n1-c1ccc(OCc2ccccc2)cc1
inhibition [1]: < 30%
inhibition [2]: < 30%
inhibition [3]: < 50%
inhibition [4]: < 50%
inhibition [5]: < 30%
inhibition [6]: < 50%
inhibition [7]: < 30%
inhibition [8]: < 50%
inhibition [9]: < 30%
inhibition [10]: < 50%

O=C1OC(Cn2c(-c3ccccc3-c3ccccc3)n[nH]c2=S)c2ccccc21 (centres undefined)
inhibition [1]: < 30%
inhibition [2]: 30%
inhibition [4]: < 50%
inhibition [5]: 54%
inhibition [7]: < 30%
inhibition [8]: < 50%
inhibition [9]: 34%

S=c1[nH]nc(-c2ccccc2)n1CCc1c[nH]c2ccccc12
inhibition [1]: < 30%
inhibition [2]: 50%
inhibition [4]: < 50%
inhibition [5]: < 30%
inhibition [6]: < 50%
inhibition [8]: 50%
inhibition [10]: 50%

COc1ccc(O)c(-c2n[nH]c(=S)n2Cc2ccccc2)c1
Ki (Beta-lactamase VIM-1): 590 nM
Ki [11]: 4000 nM
Ki [12]: 1800 nM
inhibition [1]: < 30%
MIC (Klebsiella pneumoniae [13]): 2 µg/mL
MIC (Klebsiella pneumoniae [14]): 2 µg/mL
MIC (Escherichia coli): 32 µg/mL
inhibition [15]: 40%
inhibition [5]: < 30%

S=c1[nH]nc(-c2ccccc2)n1CCCCc1ccccc1
Ki (Beta-lactamase VIM-1): 1200 nM
Ki [11]: 230 nM
Ki [12]: 430 nM
inhibition [1]: 55%
MIC (Klebsiella pneumoniae [13]): 2 µg/mL
MIC (Klebsiella pneumoniae [14]): 4 µg/mL
MIC (Escherichia coli): 64 µg/mL
inhibition [15]: 50%
inhibition [5]: < 30%

Sc1nnc(-c2ccccc2)n1Cc1ccccc1
Ki (Beta-lactamase VIM-1): 720 nM
Ki [12]: 1500 nM
Ki [16]: 8000 nM
inhibition [1]: < 30%
MIC (Klebsiella pneumoniae [13]): 4 µg/mL
MIC (Klebsiella pneumoniae [14]): 4 µg/mL
inhibition [17]: inactive

O=C(O)Cc1ccccc1Cn1c(-c2ccccc2)n[nH]c1=S
inhibition [1]: < 30%
inhibition [2]: < 30%
inhibition [15]: < 30%
inhibition [5]: < 30%
inhibition [7]: 50%
inhibition [9]: < 30%

S=c1[nH]nc(-c2ccccc2)n1CCc1ccc(OCc2ccccc2)cc1
Ki [11]: 18900 nM
Ki [16]: 5300 nM
inhibition [1]: < 30%
inhibition [2]: 34%
inhibition [4]: < 50%
inhibition [9]: < 30%
inhibition [10]: < 50%

O=C(O)c1cccc(Cn2c(-c3ccccc3)n[nH]c2=S)c1
Ki (Beta-lactamase VIM-1): 1400 nM
Ki [11]: 1800 nM
Ki [12]: 400 nM
inhibition [1]: < 30%
MIC (Klebsiella pneumoniae [13]): 2 µg/mL
MIC (Klebsiella pneumoniae [14]): 2 µg/mL
MIC (Escherichia coli): 32 µg/mL
inhibition [17]: inactive
inhibition [5]: < 30%

O=C(O)c1ccc(Cn2c(-c3ccccc3)n[nH]c2=S)cc1
Ki (Beta-lactamase VIM-1): 3600 nM
Ki [11]: 2700 nM
Ki [12]: 1100 nM
inhibition [1]: < 30%
MIC (Klebsiella pneumoniae [13]): 4 µg/mL
MIC (Klebsiella pneumoniae [14]): 2 µg/mL
MIC (Escherichia coli): 64 µg/mL
inhibition [15]: 45%
inhibition [5]: < 30%

S=c1[nH]nc(Cc2ccccc2)n1Cc1ccccc1
Ki (Beta-lactamase VIM-1): 23000 nM
inhibition [1]: < 30%
inhibition [15]: 40%
inhibition [5]: 57%
inhibition [7]: < 30%
inhibition [9]: < 30%

S=c1[nH]nc(-c2ccccc2)n1[C@@H]1C[C@H]1c1ccccc1
Ki (Beta-lactamase VIM-1): 3100 nM
Ki [18]: 15400 nM
inhibition [7]: 30%
inhibition [9]: < 30%
inhibition [10]: < 50%

S=c1[nH]nc(Cc2ccccc2)n1CCCc1ccccc1
inhibition [1]: < 30%
inhibition [2]: 30%
inhibition [15]: 32%
inhibition [5]: 63%
inhibition [7]: < 30%
inhibition [9]: < 30%

Cc1ccccc1-c1n[nH]c(=S)n1CCc1ccc(OCc2ccccc2)cc1
inhibition [1]: < 30%
inhibition [2]: 47%
inhibition [4]: < 50%
inhibition [5]: < 30%
inhibition [6]: < 50%
inhibition [7]: < 30%
inhibition [8]: < 50%
inhibition [9]: < 30%
inhibition [10]: < 50%

O=C1OC(Cn2c(Cc3ccc4ccccc4c3)n[nH]c2=S)c2ccccc21 (centres undefined)
inhibition [1]: < 30%
inhibition [2]: < 30%
inhibition [3]: < 50%
inhibition [4]: < 50%
inhibition [5]: 30%
inhibition [7]: < 30%
inhibition [8]: < 50%
inhibition [9]: < 30%
inhibition [10]: < 50%

COc1ccc(O)c(-c2n[nH]c(=S)n2CC2OC(=O)c3ccccc32)c1 (centres undefined)
Ki (Beta-lactamase VIM-1): 1200 nM
Ki [11]: 3300 nM
Ki [12]: 900 nM
inhibition [1]: 68%
MIC (Klebsiella pneumoniae [13]): 2 µg/mL
MIC (Klebsiella pneumoniae [14]): 2 µg/mL
MIC (Escherichia coli): 64 µg/mL
inhibition [17]: inactive
inhibition [5]: 47%
